# Columns and labels:
# Hepatocyte [1] = assay: Induction of change in CYB5A protein expression in human primary hepatocytes at 10 uM incubated for 48 hrs by relative-quantitation label-free proteomics analysis relative to NVP; format: cell-based
# How it was run: (§1)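 Cryoplateable pooled human hepatocytes (10 mixed-sex donors per pool; three pools), adhered overnight, then given fresh medium containing compound (10 μM), NVP (10 μM) or vehicle (0.1% DMSO) for 48 h. Lysate reduced (DTT) and alkylated (iodoacetamide), acetone-precipitated and digested with trypsin. Label-free Top10 nanoLC-MS with precursor ion area quantitation; unpaired t test P values, Cohen's d effect size.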
# Hepatocyte [2] = assay: Induction of change in 5-Mar protein expression in C57BL/6J mouse primary hepatocytes at 400 uM incubated for 8 hrs by relative-quantitation label-free proteomics analysis relative to NVP; format: cell-based
# How it was run: as §1, with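 “Fresh primary” for “Cryoplateable pooled human”, “from male C57BL/6J mice aged 8–13 weeks,” for “(10 mixed-sex donors per pool; three pools),”, “(400” for “(10”, “(0.2%” for “(0.1%”, “8” for “48”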
# Cytochrome P450 2C19 = Cytochrome P450 2C19 (Homo sapiens, UniProt P33261); assay: Drug metabolism assessed as human CYP2C19-mediated formation of 12-OHNVP at 10 uM pre-incubated for 30 mins followed by addition of NADPH regenerating reagents by uHPLC-MS analysis; format: ADME; settings: recombinant enzyme
# Cytochrome P450 2C19, sequence (P33261 whole entry): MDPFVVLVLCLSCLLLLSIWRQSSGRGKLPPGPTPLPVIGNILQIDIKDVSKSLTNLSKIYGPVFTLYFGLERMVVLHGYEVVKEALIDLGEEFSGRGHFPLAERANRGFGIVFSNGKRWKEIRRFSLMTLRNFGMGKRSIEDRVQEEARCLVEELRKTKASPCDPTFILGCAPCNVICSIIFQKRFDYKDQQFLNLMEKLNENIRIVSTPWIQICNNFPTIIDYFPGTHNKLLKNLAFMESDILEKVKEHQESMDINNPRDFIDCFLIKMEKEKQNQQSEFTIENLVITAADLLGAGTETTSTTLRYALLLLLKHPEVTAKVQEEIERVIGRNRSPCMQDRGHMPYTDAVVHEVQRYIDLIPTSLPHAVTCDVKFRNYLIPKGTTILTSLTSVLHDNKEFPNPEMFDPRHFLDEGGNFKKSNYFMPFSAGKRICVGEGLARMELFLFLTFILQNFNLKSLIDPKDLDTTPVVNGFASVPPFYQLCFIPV
# How it was run: (§2)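 Insect-cell microsomes with single cDNA-expressed human P450 (100 nM) in 0.1 M potassium phosphate; 10 μM substrate prewarmed 5 min at 37 °C with NADPH-regenerating system, reaction started by adding microsomes; 30 min at 37 °C, 0.1% DMSO. Stopped, dried, reconstituted in methanol; triple-quadrupole SRM (12-OH 283.1→223.0, 2-OH 283.1→160.9, 3-OH 283.1→241.9), peak height; three replicates, mean ± SD.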
# Hepatocyte [3] = assay: Induction of change in Actb protein expression in C57BL/6J mouse primary hepatocytes at 400 uM incubated for 8 hrs by relative-quantitation label-free proteomics analysis relative to NVP; format: cell-based
# How it was run: as §1, with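 “Fresh primary” for “Cryoplateable pooled human”, “from male C57BL/6J mice aged 8–13 weeks,” for “(10 mixed-sex donors per pool; three pools),”, “(400” for “(10”, “(0.2%” for “(0.1%”, “8” for “48”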
# Hepatocyte [4] = assay: Induction of change in Sirt5 protein expression in C57BL/6J mouse primary hepatocytes at 400 uM incubated for 8 hrs by relative-quantitation label-free proteomics analysis relative to NVP; format: cell-based
# How it was run: as §1, with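 “Fresh primary” for “Cryoplateable pooled human”, “from male C57BL/6J mice aged 8–13 weeks,” for “(10 mixed-sex donors per pool; three pools),”, “(400” for “(10”, “(0.2%” for “(0.1%”, “8” for “48”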
# Hepatocyte [5] = assay: Induction of change in KlAA2013 protein expression in human primary hepatocytes at 10 uM incubated for 48 hrs by relative-quantitation label-free proteomics analysis relative to NVP; format: cell-based; how it was run: as §1
# Hepatocyte [6] = assay: Induction of change in TMED9 protein expression in human primary hepatocytes at 10 uM incubated for 48 hrs by relative-quantitation label-free proteomics analysis relative to NVP; format: cell-based; how it was run: as §1
# Hepatocyte [7] = assay: Induction of change in EXOSC1 protein expression in human primary hepatocytes at 10 uM incubated for 48 hrs by relative-quantitation label-free proteomics analysis relative to NVP; format: cell-based; how it was run: as §1
# Hepatocyte [8] = assay: Induction of change in CCAR2 protein expression in human primary hepatocytes at 10 uM incubated for 48 hrs by relative-quantitation label-free proteomics analysis relative to NVP; format: cell-based; how it was run: as §1
# [9] = Drug metabolism in C57BL/6J mouse primary hepatocytes assessed as Cytochrome P450-mediated formation of 12-OHD2NVP at 10 uM incubated for 24 hrs by uHPLC-MS analysis; format: ADME, cell-based
# How it was run: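 Fresh hepatocytes from male C57BL/6J mice (8–13 weeks), adhered overnight, then 10 μM substrate or vehicle (0.1% DMSO) for 24 h. Medium extracted with acetonitrile (50% final), dried, reconstituted in methanol; uHPLC-Orbitrap targeted SIM plus PRM (monooxygenated metabolites) or high-resolution ions (O-glucuronides, 459.1510/462.1700 ±5 ppm); four experimental replicates.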
# Cytochrome P450 3A4 = Cytochrome P450 3A4 (Homo sapiens, UniProt P08684); assay: Drug metabolism assessed as human CYP3A4-mediated formation of 2-OHNVP at 10 uM pre-incubated for 30 mins followed by addition of NADPH regenerating reagents by uHPLC-MS analysis; format: ADME; settings: recombinant enzyme; how it was run: as §2
# Cytochrome P450 3A4, sequence (P08684 whole entry): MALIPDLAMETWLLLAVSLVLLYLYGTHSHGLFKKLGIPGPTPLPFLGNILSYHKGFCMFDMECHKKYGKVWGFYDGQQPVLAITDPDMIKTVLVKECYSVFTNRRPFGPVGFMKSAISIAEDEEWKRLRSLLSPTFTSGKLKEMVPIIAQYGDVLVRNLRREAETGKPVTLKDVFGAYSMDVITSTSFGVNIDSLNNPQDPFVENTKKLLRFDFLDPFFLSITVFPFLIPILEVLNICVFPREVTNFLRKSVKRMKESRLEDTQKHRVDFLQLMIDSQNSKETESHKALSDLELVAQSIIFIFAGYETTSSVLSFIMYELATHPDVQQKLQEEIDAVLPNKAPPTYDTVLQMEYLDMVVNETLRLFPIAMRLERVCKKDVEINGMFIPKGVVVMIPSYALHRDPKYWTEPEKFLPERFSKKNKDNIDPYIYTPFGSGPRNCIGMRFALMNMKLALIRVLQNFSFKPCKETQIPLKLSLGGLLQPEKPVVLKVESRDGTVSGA
# Hepatocyte [10] = assay: Induction of change in Rps27l protein expression in C57BL/6J mouse primary hepatocytes at 400 uM incubated for 8 hrs by relative-quantitation label-free proteomics analysis relative to NVP; format: cell-based
# How it was run: as §1, with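 “Fresh primary” for “Cryoplateable pooled human”, “from male C57BL/6J mice aged 8–13 weeks,” for “(10 mixed-sex donors per pool; three pools),”, “(400” for “(10”, “(0.2%” for “(0.1%”, “8” for “48”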
# Hepatocyte [11] = assay: Induction of change in SARNP protein expression in human primary hepatocytes at 10 uM incubated for 48 hrs by relative-quantitation label-free proteomics analysis relative to NVP; format: cell-based; how it was run: as §1
# Hepatocyte [12] = assay: Induction of change in MTX2 protein expression in human primary hepatocytes at 10 uM incubated for 48 hrs by relative-quantitation label-free proteomics analysis relative to NVP; format: cell-based; how it was run: as §1
# Hepatocyte [13] = assay: Induction of change in Acy3 protein expression in C57BL/6J mouse primary hepatocytes at 400 uM incubated for 8 hrs by relative-quantitation label-free proteomics analysis relative to NVP; format: cell-based
# How it was run: as §1, with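 “Fresh primary” for “Cryoplateable pooled human”, “from male C57BL/6J mice aged 8–13 weeks,” for “(10 mixed-sex donors per pool; three pools),”, “(400” for “(10”, “(0.2%” for “(0.1%”, “8” for “48”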
# Hepatocyte [14] = assay: Induction of change in FUBP3 protein expression in human primary hepatocytes at 10 uM incubated for 48 hrs by relative-quantitation label-free proteomics analysis relative to NVP; format: cell-based; how it was run: as §1
# Cytochrome P450 2B6 = biological target: T1, Cytochrome P450 2B6 (Homo sapiens, UniProt P20813); assay: Drug metabolism assessed as human CYP2B6-mediated formation of 3-OHNVP at 10 uM pre-incubated for 30 mins followed by addition of NADPH regenerating reagents by uHPLC-MS analysis; format: ADME; settings: recombinant enzyme; how it was run: as §2
# T1 sequence (P20813 whole entry): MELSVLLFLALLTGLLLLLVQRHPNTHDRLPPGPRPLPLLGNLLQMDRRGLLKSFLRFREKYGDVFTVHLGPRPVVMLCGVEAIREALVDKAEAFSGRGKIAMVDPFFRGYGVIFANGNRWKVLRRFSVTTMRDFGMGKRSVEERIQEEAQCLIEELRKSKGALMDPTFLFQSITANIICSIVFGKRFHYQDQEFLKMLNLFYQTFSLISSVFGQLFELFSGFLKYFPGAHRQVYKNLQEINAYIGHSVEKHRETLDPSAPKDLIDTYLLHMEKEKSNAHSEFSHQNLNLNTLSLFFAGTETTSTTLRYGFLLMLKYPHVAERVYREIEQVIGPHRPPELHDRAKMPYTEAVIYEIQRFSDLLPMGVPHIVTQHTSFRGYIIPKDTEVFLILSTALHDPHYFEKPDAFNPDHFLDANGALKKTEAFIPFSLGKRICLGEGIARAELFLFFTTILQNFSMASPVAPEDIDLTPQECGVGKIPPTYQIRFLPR
# [15] = Drug metabolism in human primary hepatocytes assessed as O-GlucNVP metabolite formation at 10 uM incubated for 24 hrs by uHPLC-MS analysis; format: ADME, cell-based, Hepatocyte
# How it was run: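 Cryoplateable pooled human hepatocytes (10 mixed-sex donors per pool, three lots), adhered overnight, then 10 μM substrate or vehicle (0.1% DMSO) for 24 or 48 h in InVitroGRO CP medium. Medium extracted with 50% acetonitrile, dried, reconstituted in methanol; uHPLC-Orbitrap MS/MS for monooxygenated metabolites, high-resolution MS for O-glucuronide.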
# Hepatocyte [16] = assay: Induction of change in Slc22a28 protein expression in C57BL/6J mouse primary hepatocytes at 400 uM incubated for 8 hrs by relative-quantitation label-free proteomics analysis relative to NVP; format: cell-based
# How it was run: as §1, with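 “Fresh primary” for “Cryoplateable pooled human”, “from male C57BL/6J mice aged 8–13 weeks,” for “(10 mixed-sex donors per pool; three pools),”, “(400” for “(10”, “(0.2%” for “(0.1%”, “8” for “48”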
compound,measurement,setting,value
[2H]C([2H])([2H])c1ccnc2c1NC(=O)c1cccnc1N2C1CC1,fold change (FC),Hepatocyte [1],-1.5
same,fold change (FC),Hepatocyte [2],-2.14
same,Drug metabolism,Cytochrome P450 2C19,Metabolite_Detected
same,fold change (FC),Hepatocyte [3],1.05
same,fold change (FC),Hepatocyte [4],1.56
same,fold change (FC),Hepatocyte [5],1.36
same,fold change (FC),Hepatocyte [6],-1.93
same,fold change (FC),Hepatocyte [7],-2.73
same,fold change (FC),Hepatocyte [8],-2.05
same,Drug metabolism,[9],Metabolite_Detected
same,Drug metabolism,Cytochrome P450 3A4,Metabolite_Detected
same,fold change (FC),Hepatocyte [10],-5.67
same,fold change (FC),Hepatocyte [11],-1.65
same,fold change (FC),Hepatocyte [12],-1.67
same,fold change (FC),Hepatocyte [13],1.6
same,fold change (FC),Hepatocyte [14],-1.47
same,Drug metabolism,Cytochrome P450 2B6,Metabolite_Detected
same,Drug metabolism,[15],Metabolite_Detected
same,fold change (FC),Hepatocyte [16],-1.66
